Test results from ChEMBL document CHEMBL4715736, “Identification of anticancer agents based on the thieno[2,3-b]pyridine and 1H-pyrazole molecular scaffolds” (2016).

How the values were obtained:
Type in all cases: functional
Settings in all cases: read-out: Activity
[1] = test system: K562; experiment: Growth inhibition of human K562 cells assessed as cell growth at 10 uM incubated for 48 hrs by sulforhodamine B assay relative to control
Outline: (§1)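 Submitted to the NCI Developmental Therapeutics Program for the NCI60 human tumour cell line panel. First screen at a single 10 µM concentration. Read-out is growth relative to untreated control cells set at 100%.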

[2] = test system: RPMI-8226; experiment: Growth inhibition of human RPMI-8226 cells assessed as cell growth at 10 uM incubated for 48 hrs by sulforhodamine B assay relative to control
Outline: (§2)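 Run by the NCI Developmental Therapeutics Program as part of its 60-line human tumour panel. Each compound tested at a single 10 µM dose. Growth expressed as % relative to untreated control cells (100%).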

[3] = test system: SR; experiment: Growth inhibition of human SR cells assessed as cell growth at 10 uM incubated for 48 hrs by sulforhodamine B assay relative to control; outline: as §2
[4] = test system: A549; experiment: Growth inhibition of human A549/ATCC cells assessed as cell growth at 10 uM incubated for 48 hrs by sulforhodamine B assay relative to control
Outline: (§3)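 NCI Developmental Therapeutics Program NCI60 panel. Compounds that were active in the 10 µM one-dose screen went on to dose–response testing. Growth at each concentration is expressed relative to untreated control (100%). GI50 (concentration giving 50% of maximal inhibition of proliferation) and TGI (concentration giving total growth inhibition) were derived from the curves.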

[5] = test system: NCI-H226; experiment: Growth inhibition of human NCI-H226 cells assessed as cell growth at 10 uM incubated for 48 hrs by sulforhodamine B assay relative to control; outline: as §1
[6] = test system: NCI-H23; experiment: Growth inhibition of human NCI-H23 cells assessed as cell growth at 10 uM incubated for 48 hrs by sulforhodamine B assay relative to control; outline: as §1
[7] = test system: NCI-H322M; experiment: Growth inhibition of human NCI-H322M cells assessed as cell growth at 10 uM incubated for 48 hrs by sulforhodamine B assay relative to control; outline: as §1
[8] = test system: COLO 205; experiment: Growth inhibition of human COLO 205 cells assessed as cell growth at 10 uM incubated for 48 hrs by sulforhodamine B assay relative to control; outline: as §3
[9] = test system: HCC 2998; experiment: Growth inhibition of human HCC 2998 cells assessed as cell growth at 10 uM incubated for 48 hrs by sulforhodamine B assay relative to control; outline: as §3
[10] = test system: HCT-116; experiment: Growth inhibition of human HCT-116 cells assessed as cell growth at 10 uM incubated for 48 hrs by sulforhodamine B assay relative to control; outline: as §1
[11] = test system: KM12; experiment: Growth inhibition of human KM12 cells assessed as cell growth at 10 uM incubated for 48 hrs by sulforhodamine B assay relative to control; outline: as §1
[12] = test system: SW-620; experiment: Growth inhibition of human SW-620 cells assessed as cell growth at 10 uM incubated for 48 hrs by sulforhodamine B assay relative to control; outline: as §2
[13] = test system: SF-268; experiment: Growth inhibition of human SF-268 cells assessed as cell growth at 10 uM incubated for 48 hrs by sulforhodamine B assay relative to control; outline: as §2
[14] = test system: SF-295; experiment: Growth inhibition of human SF-295 cells assessed as cell growth at 10 uM incubated for 48 hrs by sulforhodamine B assay relative to control; outline: as §2
[15] = test system: SNB-19; experiment: Growth inhibition of human SNB-19 cells assessed as cell growth at 10 uM incubated for 48 hrs by sulforhodamine B assay relative to control; outline: as §2
[16] = test system: U-251; experiment: Growth inhibition of human U-251 cells assessed as cell growth at 10 uM incubated for 48 hrs by sulforhodamine B assay relative to control; outline: as §2
[17] = test system: LOX IMVI; experiment: Growth inhibition of human LOX IMVI cells assessed as cell growth at 10 uM incubated for 48 hrs by sulforhodamine B assay relative to control; outline: as §1
[18] = test system: Malme-3M; experiment: Growth inhibition of human Malme-3M cells assessed as cell growth at 10 uM incubated for 48 hrs by sulforhodamine B assay relative to control; outline: as §1
[19] = test system: M14; experiment: Growth inhibition of human M14 cells assessed as cell growth at 10 uM incubated for 48 hrs by sulforhodamine B assay relative to control; outline: as §1
[20] = test system: MDA-MB-435; experiment: Growth inhibition of human MDA-MB-435 cells assessed as cell growth at 10 uM incubated for 48 hrs by sulforhodamine B assay relative to control; outline: as §1
[21] = test system: SK-MEL-28; experiment: Growth inhibition of human SK-MEL-28 cells assessed as cell growth at 10 uM incubated for 48 hrs by sulforhodamine B assay relative to control; outline: as §2
[22] = test system: SK-MEL-5; experiment: Growth inhibition of human SK-MEL-5 cells assessed as cell growth at 10 uM incubated for 48 hrs by sulforhodamine B assay relative to control; outline: as §2
[23] = test system: UACC-62; experiment: Growth inhibition of human UACC-62 cells assessed as cell growth at 10 uM incubated for 48 hrs by sulforhodamine B assay relative to control; outline: as §2
[24] = test system: IGROV-1; experiment: Growth inhibition of human IGROV-1 cells assessed as cell growth at 10 uM incubated for 48 hrs by sulforhodamine B assay relative to control; outline: as §1
[25] = test system: OVCAR-3; experiment: Growth inhibition of human OVCAR-3 cells assessed as cell growth at 10 uM incubated for 48 hrs by sulforhodamine B assay relative to control; outline: as §2
[26] = test system: OVCAR-4; experiment: Growth inhibition of human OVCAR-4 cells assessed as cell growth at 10 uM incubated for 48 hrs by sulforhodamine B assay relative to control; outline: as §2
[27] = test system: OVCAR-5; experiment: Growth inhibition of human OVCAR-5 cells assessed as cell growth at 10 uM incubated for 48 hrs by sulforhodamine B assay relative to control; outline: as §2
[28] = test system: OVCAR-8; experiment: Growth inhibition of human OVCAR-8 cells assessed as cell growth at 10 uM incubated for 48 hrs by sulforhodamine B assay relative to control; outline: as §2
[29] = test system: A498; experiment: Growth inhibition of human A498 cells assessed as cell growth at 10 uM incubated for 48 hrs by sulforhodamine B assay relative to control; outline: as §3
[30] = test system: ACHN; experiment: Growth inhibition of human ACHN cells assessed as cell growth at 10 uM incubated for 48 hrs by sulforhodamine B assay relative to control
Outline: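 NCI Developmental Therapeutics Program NCI60 human tumour cell line panel, one-dose primary screen with every compound at 10 µM. Growth is expressed as % of untreated control cells (100%).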

[31] = test system: RXF 393; experiment: Growth inhibition of human RXF 393 cells assessed as cell growth at 10 uM incubated for 48 hrs by sulforhodamine B assay relative to control; outline: as §2
[32] = test system: SN12C; experiment: Growth inhibition of human SN12C cells assessed as cell growth at 10 uM incubated for 48 hrs by sulforhodamine B assay relative to control; outline: as §2
[33] = test system: UO-31; experiment: Growth inhibition of human UO-31 cells assessed as cell growth at 10 uM incubated for 48 hrs by sulforhodamine B assay relative to control; outline: as §2
[34] = test system: PC-3; experiment: Growth inhibition of human PC-3 cells assessed as cell growth at 10 uM incubated for 48 hrs by sulforhodamine B assay relative to control; outline: as §2
[35] = test system: MDA-MB-468; experiment: Growth inhibition of human MDA-MB-468 cells assessed as cell growth at 10 uM incubated for 48 hrs by sulforhodamine B assay relative to control; outline: as §1

SMILES | growth at 10 µM [1] | growth at 10 µM [2] | growth at 10 µM [3] | growth at 10 µM [4] | growth at 10 µM [5] | growth at 10 µM [6] | growth at 10 µM [7] | growth at 10 µM [8] | growth at 10 µM [9] | growth at 10 µM [10] | growth at 10 µM [11] | growth at 10 µM [12] | growth at 10 µM [13] | growth at 10 µM [14] | growth at 10 µM [15] | growth at 10 µM [16] | growth at 10 µM [17] | growth at 10 µM [18] | growth at 10 µM [19] | growth at 10 µM [20] | also measured
Nc1c(C(=O)Nc2ccccc2)sc2nc3c(cc12)CN(Cc1ccccc1)CC3 | 48% | 72% | 54% | 55% | 31% | 63% | 62% | 66% | 76% | 51% | 60% | 63% | 38% | 36% | 59% | 56% | 51% | 23% | 64% | 34% | growth at 10 µM [21]: 63%; growth at 10 µM [22]: 49%; growth at 10 µM [23]: 57%; growth at 10 µM [24]: 74%; growth at 10 µM [25]: 52%; growth at 10 µM [26]: 11%; growth at 10 µM [27]: 70%; growth at 10 µM [28]: 59%; growth at 10 µM [29]: -17%; growth at 10 µM [30]: 37%; growth at 10 µM [31]: 12%; growth at 10 µM [32]: 66%; growth at 10 µM [33]: 41%; growth at 10 µM [34]: 70%; growth at 10 µM [35]: 58%
COc1cccc(NC(=O)c2sc3nc4c(cc3c2N)CN(Cc2ccccc2)CC4)c1 | 16% | 83% | 40% | 22% | 41% | 43% | 71% | 44% | 49% | 23% | 57% | 30% | 18% | 21% | 35% | 21% | 27% | 12% | 56% | 3% | growth at 10 µM [21]: 27%; growth at 10 µM [22]: 35%; growth at 10 µM [23]: 31%; growth at 10 µM [24]: 67%; growth at 10 µM [25]: 46%; growth at 10 µM [26]: 13%; growth at 10 µM [27]: 71%; growth at 10 µM [28]: 28%; growth at 10 µM [29]: 29%; growth at 10 µM [30]: 14%; growth at 10 µM [31]: 6%; growth at 10 µM [32]: 52%; growth at 10 µM [33]: 24%; growth at 10 µM [34]: 54%; growth at 10 µM [35]: 30%
COc1ccc(S(=O)(=O)n2ccc(-c3ccc4c(c3)CCC(C)(C)O4)n2)cc1OC | 53% | 59% | 60.2% | 67.1% | 59% | 56% | 89.5% | 87.1% | 78.9% | 61.5% | 71.4% | 79.9% | 85.3% | 63% | 87.4% | 79.5% | 76.7% | 114% | 81.9% | 79.6% | growth at 10 µM [21]: 91%; growth at 10 µM [22]: 28.2%; growth at 10 µM [23]: 63.9%; growth at 10 µM [24]: 84.3%; growth at 10 µM [25]: 70.9%; growth at 10 µM [26]: 46%; growth at 10 µM [27]: 105%; growth at 10 µM [28]: 74.6%; growth at 10 µM [29]: 52.8%; growth at 10 µM [30]: 78%; growth at 10 µM [31]: 75.1%; growth at 10 µM [32]: 83.1%; growth at 10 µM [33]: 68.5%; growth at 10 µM [34]: 69.5%; growth at 10 µM [35]: 28.4%
COc1ccc(-c2ccn(S(=O)(=O)c3ccc(OC)cc3)n2)cc1 | 57% | 58.7% | 57.8% | 88.3% | 70.9% | 79.8% | 98.3% | 118% | 88.1% | 60.3% | 88.4% | 82.1% | 95.6% | 72.7% | 96.8% | 86.6% | 88.8% | 112% | 74% | 88.4% | growth at 10 µM [21]: 99.2%; growth at 10 µM [22]: 79.9%; growth at 10 µM [23]: 71.3%; growth at 10 µM [24]: 91.6%; growth at 10 µM [25]: 89.3%; growth at 10 µM [26]: 63%; growth at 10 µM [27]: 90.2%; growth at 10 µM [28]: 89.2%; growth at 10 µM [29]: 50.2%; growth at 10 µM [30]: 90.6%; growth at 10 µM [31]: 88.7%; growth at 10 µM [32]: 92.4%; growth at 10 µM [33]: 72%; growth at 10 µM [34]: 65.8%; growth at 10 µM [35]: 59.3%
CN1CCc2nc3sc(C(N)=O)c(N)c3c(-c3cccs3)c2C1 | 30% | 12% | -11% | 13% | 11% | 3% | 15% | -54% | 14% | 6% | 7% | 7% | 10% | 10% | 19% | 10% | 3% | 16% | 11% | 10% | growth at 10 µM [21]: -2%; growth at 10 µM [22]: -25%; growth at 10 µM [23]: -21%; growth at 10 µM [24]: 18%; growth at 10 µM [25]: -22%; growth at 10 µM [26]: 41%; growth at 10 µM [28]: 7%; growth at 10 µM [29]: -15%; growth at 10 µM [31]: -43%; growth at 10 µM [32]: 11%; growth at 10 µM [33]: 11%; growth at 10 µM [34]: 21%; growth at 10 µM [35]: -35%
